Data on 5 compounds can be found in ChEMBL document CHEMBL1139437, “Design, synthesis, and preliminary pharmacological evaluation of 4-aminopiperidine derivatives as N-type calcium channel blockers active on pain and neuropathic pain” (J Med Chem, 2004).

For assay [1], the system named is Mus musculus. Put plainly: (§1) Analgesic activity was evaluated in mouse hotplate test; expressed as licking latency after 30 min of treatment at a dose of 10 ug intracerebroventricularly. Type of assay: functional. Put shortly: (§2)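 Male Swiss albino mice (23-30 g); icv injection of 5 μL (saline or H2O/DMSO 2:1) under brief anaesthesia. Paw-licking latency (s) on hot plate read before injection and every 15 min up to 60 min. Mice with pretest latency below 12 or over 18 s excluded; cutoff 45 s. Statistics against saline- or vehicle-treated controls.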

Assay [2] is filed under the species Mus musculus. Put plainly: Percentage analgesic efficacy when compared to morphine. Also on record: concentration or dose not given beside the values. It is filed as functional. In a few lines:
(§3)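 Male Swiss albino mice, hot-plate test, paw-licking latency; pretest 12–18 s required, cutoff 45 s. Icv injection of 5 μL under brief anaesthesia, in saline or H2O/DMSO 2:1, at maximal soluble dose. Latency read before and every 15 min after dosing. Efficacy = (peak latency − pretest) as % of the same value for morphine 10 μg/mouse icv; non-significant effects scored 0.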

Assay [3] has as its system Mus musculus. Put plainly: (§4) Analgesic activity was evaluated in mouse hotplate test; expressed as licking latency after 45 min of treatment at a dose of 10 ug intracerebroventricularly. Type of assay: functional. In a few lines: as §2
In assay [4] the test system is Mus musculus. Put plainly: (§5) Analgesic activity was evaluated in mouse hotplate test; expressed as licking latency after 15 min of treatment at a dose of 10 ug intracerebroventricularly. It is filed as functional. In a few lines:
as §2

Assay [5] has as its system Rattus norvegicus. Put plainly: Antihyperalgesic activity was evaluated in rat (dx) paw pressure test after 30 min at a dose of 10 ug intracerebroventricularly.
The subject of assay [6] is Rattus norvegicus. Put plainly: Antihyperalgesic activity was evaluated in rat (dx) paw pressure test after 45 min at a dose of 10 ug intracerebroventricularly.
Assay [7] relates to Rattus norvegicus. Put plainly: Antihyperalgesic activity was evaluated in rat (dx) paw pressure test after 60 min at a dose of 10 ug intracerebroventricularly.
For assay [8], the system named is Rattus norvegicus. Put plainly: Antihyperalgesic activity was evaluated in rat (sn) paw pressure test after 30 min at a dose of 10 ug intracerebroventricularly.
Assay [9] deals with Rattus norvegicus. Put plainly: Antihyperalgesic activity was evaluated in rat (sn) paw pressure test after 45 min at a dose of 10 ug intracerebroventricularly.
In assay [10] the test system is Rattus norvegicus. Put plainly: Antihyperalgesic activity was evaluated in rat (sn) paw pressure test after 60 min at a dose of 10 ug intracerebroventricularly.
Assay [11] has as its system Mus musculus. Put plainly: Analgesic activity was evaluated in mouse hotplate test; expressed as licking latency after 15 min of treatment at a dose of 5 ug intracerebroventricularly. It is filed as functional. In a few lines: as §2
In assay [12] the test system is Mus musculus. Put plainly: Analgesic activity was evaluated in mouse hotplate test; expressed as licking latency after 30 min of treatment at a dose of 5 ug intracerebroventricularly. It is filed as functional. Put shortly:
as §2

In assay [13] the test system is Mus musculus. Put plainly: Analgesic activity was evaluated in mouse hotplate test; expressed as licking latency after 45 min of treatment at a dose of 5 ug intracerebroventricularly. Type of assay: functional. Put shortly: as §2
Assay [14] has as its system Mus musculus. Put plainly: Percentage analgesic efficacy when compared to morphine at 10 ug intracerebroventricularly. It is filed as functional. In a few lines:
as §3

The subject of assay [15] is Mus musculus. Put plainly: Percentage analgesic efficacy when compared to morphine at 50 ug intracerebroventricularly. Type of assay: functional. In a few lines:
as §3

For assay [16], the system named is Mus musculus. Put plainly: Analgesic activity was evaluated in mouse hotplate test; expressed as licking latency after 30 min of treatment at a dose of 25 ug intracerebroventricularly. Type of assay: functional. In a few lines:
as §2

Assay [17] relates to Mus musculus. Put plainly: Analgesic activity was evaluated in mouse hotplate test; expressed as licking latency after 15 min of treatment at a dose of 25 ug intracerebroventricularly. Type of assay: functional. In a few lines: as §2
Assay [18] relates to Mus musculus. Put plainly: Analgesic activity was evaluated in mouse hotplate test; expressed as licking latency after 45 min of treatment at a dose of 25 ug intracerebroventricularly. Type of assay: functional. Put shortly: as §2
Assay [19] concerns Mus musculus. Put plainly: Analgesic activity was evaluated in mouse hotplate test; expressed as licking latency before treatment at a dose of 10 ug intracerebroventricularly. Type of assay: functional. In a few lines:
as §2

The test system of assay [20] is Mus musculus. Put plainly: Analgesic activity was evaluated in mouse hotplate test; expressed as licking latency before treatment at a dose of 25 ug intracerebroventricularly. Type of assay: functional. In a few lines:
as §2

Assay [21] concerns Mus musculus. Put plainly: Analgesic activity was evaluated in mouse hotplate test; expressed as licking latency after 15 min of treatment at a dose of 50 ug intracerebroventricularly. It is filed as functional. Put shortly:
as §2

Assay [22] has as its system Mus musculus. Put plainly: Analgesic activity was evaluated in mouse hotplate test; expressed as licking latency after 30 min of treatment at a dose of 50 ug intracerebroventricularly. Type of assay: functional. In a few lines:
as §2

Assay [23] has as its system Mus musculus. Put plainly: Analgesic activity was evaluated in mouse hotplate test; expressed as licking latency after 45 min of treatment at a dose of 50 ug intracerebroventricularly. Type of assay: functional. Put shortly: as §2
Assay [24] concerns Rattus norvegicus. Put plainly: Antihyperalgesic activity was evaluated in rat (dx) paw pressure test after 30 min at a dose of 50 ug intracerebroventricularly.
The test system of assay [25] is Rattus norvegicus. Put plainly: Antihyperalgesic activity was evaluated in rat (dx) paw pressure test after 45 min at a dose of 50 ug intracerebroventricularly.
Assay [26] relates to Rattus norvegicus. Put plainly: Antihyperalgesic activity was evaluated in rat (dx) paw pressure test after 60 min at a dose of 50 ug intracerebroventricularly.
Assay [27] concerns Rattus norvegicus. Put plainly: Antihyperalgesic activity was evaluated in rat (sn) paw pressure test after 30 min at a dose of 50 ug intracerebroventricularly.
The test system of assay [28] is Rattus norvegicus. Put plainly: Antihyperalgesic activity was evaluated in rat (sn) paw pressure test after 45 min at a dose of 50 ug intracerebroventricularly.
Assay [29] has as its system Rattus norvegicus. Put plainly: Antihyperalgesic activity was evaluated in rat (sn) paw pressure test after 60 min at a dose of 50 ug intracerebroventricularly.
Assay [30] has as its target Voltage-dependent N-type calcium channel subunit alpha-1B (Rattus norvegicus) (UniProt Q02294). Put plainly: In vitro antagonism of N-type calcium channels expressed in PC12 cells was determined as the increase in intracellular calcium influx in the presence of 10 uM nifedipine. Background: Calcium assays in cells follow changes in intracellular calcium, usually with a dye or a luminescent sensor.

Assay [31] deals with Mus musculus. Put plainly: Analgesic activity was evaluated in mouse hotplate test; expressed as licking latency after 15 min of treatment at a dose of 40 ug intracerebroventricularly. It is filed as functional. In a few lines:
as §2

In assay [32] the test system is Mus musculus. Put plainly: Analgesic activity was evaluated in mouse hotplate test; expressed as licking latency after 30 min of treatment at a dose of 40 ug intracerebroventricularly. It is filed as functional. In a few lines:
as §2

The subject of assay [33] is Mus musculus. Put plainly: Analgesic activity was evaluated in mouse hotplate test; expressed as licking latency after 45 min of treatment at a dose of 40 ug intracerebroventricularly. It is filed as functional. In a few lines:
as §2

In assay [34] the test system is Rattus norvegicus. Put plainly: Antihyperalgesic activity was evaluated in rat (dx) paw pressure test after 30 min at a dose of 40 ug intracerebroventricularly.
The subject of assay [35] is Rattus norvegicus. Put plainly: Antihyperalgesic activity was evaluated in rat (dx) paw pressure test after 45 min at a dose of 40 ug intracerebroventricularly.
For assay [36], the system named is Rattus norvegicus. Put plainly: Antihyperalgesic activity was evaluated in rat (dx) paw pressure test after 60 min at a dose of 40 ug intracerebroventricularly.
Assay [37] relates to Rattus norvegicus. Put plainly: Antihyperalgesic activity was evaluated in rat (sn) paw pressure test after 30 min at a dose of 40 ug intracerebroventricularly.
For assay [38], the system named is Rattus norvegicus. Put plainly: Antihyperalgesic activity was evaluated in rat (sn) paw pressure test after 45 min at a dose of 40 ug intracerebroventricularly.
Assay [39] deals with Rattus norvegicus. Put plainly: Antihyperalgesic activity was evaluated in rat (sn) paw pressure test after 60 min at a dose of 40 ug intracerebroventricularly.
For assay [40], the target named is Voltage-dependent N-type calcium channel subunit alpha-1B (Rattus norvegicus) (UniProt Q02294). Put plainly: In vitro antagonism of N-type calcium channels expressed in PC12 cells was determined as the increase in intracellular calcium influx.
Assay [41] deals with Mus musculus. The description is as §5. It is filed as functional. In a few lines:
(§6)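 Male Swiss albino mice (23-30 g); icv injection under brief anaesthesia, 5 μL into the lateral ventricle, in saline or H2O/DMSO (2:1). Hot plate: latency to licking of fore or hind paws timed with a stopwatch before injection and every 15 min up to 60 min. Pretest scores below 12 or over 18 s rejected; cutoff 45 s.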
The source holds these as a separate data set.

In assay [42] the test system is Mus musculus. Described as §1. It is filed as functional. In a few lines:
as §6
This is another data set of the same source.

Assay [43] concerns Mus musculus. Described as §4. Type of assay: functional. Put shortly: as §6
This is another data set of the same source.

Chain of Voltage-dependent N-type calcium channel subunit alpha-1B (Rattus norvegicus) (Q02294 whole entry, looked up): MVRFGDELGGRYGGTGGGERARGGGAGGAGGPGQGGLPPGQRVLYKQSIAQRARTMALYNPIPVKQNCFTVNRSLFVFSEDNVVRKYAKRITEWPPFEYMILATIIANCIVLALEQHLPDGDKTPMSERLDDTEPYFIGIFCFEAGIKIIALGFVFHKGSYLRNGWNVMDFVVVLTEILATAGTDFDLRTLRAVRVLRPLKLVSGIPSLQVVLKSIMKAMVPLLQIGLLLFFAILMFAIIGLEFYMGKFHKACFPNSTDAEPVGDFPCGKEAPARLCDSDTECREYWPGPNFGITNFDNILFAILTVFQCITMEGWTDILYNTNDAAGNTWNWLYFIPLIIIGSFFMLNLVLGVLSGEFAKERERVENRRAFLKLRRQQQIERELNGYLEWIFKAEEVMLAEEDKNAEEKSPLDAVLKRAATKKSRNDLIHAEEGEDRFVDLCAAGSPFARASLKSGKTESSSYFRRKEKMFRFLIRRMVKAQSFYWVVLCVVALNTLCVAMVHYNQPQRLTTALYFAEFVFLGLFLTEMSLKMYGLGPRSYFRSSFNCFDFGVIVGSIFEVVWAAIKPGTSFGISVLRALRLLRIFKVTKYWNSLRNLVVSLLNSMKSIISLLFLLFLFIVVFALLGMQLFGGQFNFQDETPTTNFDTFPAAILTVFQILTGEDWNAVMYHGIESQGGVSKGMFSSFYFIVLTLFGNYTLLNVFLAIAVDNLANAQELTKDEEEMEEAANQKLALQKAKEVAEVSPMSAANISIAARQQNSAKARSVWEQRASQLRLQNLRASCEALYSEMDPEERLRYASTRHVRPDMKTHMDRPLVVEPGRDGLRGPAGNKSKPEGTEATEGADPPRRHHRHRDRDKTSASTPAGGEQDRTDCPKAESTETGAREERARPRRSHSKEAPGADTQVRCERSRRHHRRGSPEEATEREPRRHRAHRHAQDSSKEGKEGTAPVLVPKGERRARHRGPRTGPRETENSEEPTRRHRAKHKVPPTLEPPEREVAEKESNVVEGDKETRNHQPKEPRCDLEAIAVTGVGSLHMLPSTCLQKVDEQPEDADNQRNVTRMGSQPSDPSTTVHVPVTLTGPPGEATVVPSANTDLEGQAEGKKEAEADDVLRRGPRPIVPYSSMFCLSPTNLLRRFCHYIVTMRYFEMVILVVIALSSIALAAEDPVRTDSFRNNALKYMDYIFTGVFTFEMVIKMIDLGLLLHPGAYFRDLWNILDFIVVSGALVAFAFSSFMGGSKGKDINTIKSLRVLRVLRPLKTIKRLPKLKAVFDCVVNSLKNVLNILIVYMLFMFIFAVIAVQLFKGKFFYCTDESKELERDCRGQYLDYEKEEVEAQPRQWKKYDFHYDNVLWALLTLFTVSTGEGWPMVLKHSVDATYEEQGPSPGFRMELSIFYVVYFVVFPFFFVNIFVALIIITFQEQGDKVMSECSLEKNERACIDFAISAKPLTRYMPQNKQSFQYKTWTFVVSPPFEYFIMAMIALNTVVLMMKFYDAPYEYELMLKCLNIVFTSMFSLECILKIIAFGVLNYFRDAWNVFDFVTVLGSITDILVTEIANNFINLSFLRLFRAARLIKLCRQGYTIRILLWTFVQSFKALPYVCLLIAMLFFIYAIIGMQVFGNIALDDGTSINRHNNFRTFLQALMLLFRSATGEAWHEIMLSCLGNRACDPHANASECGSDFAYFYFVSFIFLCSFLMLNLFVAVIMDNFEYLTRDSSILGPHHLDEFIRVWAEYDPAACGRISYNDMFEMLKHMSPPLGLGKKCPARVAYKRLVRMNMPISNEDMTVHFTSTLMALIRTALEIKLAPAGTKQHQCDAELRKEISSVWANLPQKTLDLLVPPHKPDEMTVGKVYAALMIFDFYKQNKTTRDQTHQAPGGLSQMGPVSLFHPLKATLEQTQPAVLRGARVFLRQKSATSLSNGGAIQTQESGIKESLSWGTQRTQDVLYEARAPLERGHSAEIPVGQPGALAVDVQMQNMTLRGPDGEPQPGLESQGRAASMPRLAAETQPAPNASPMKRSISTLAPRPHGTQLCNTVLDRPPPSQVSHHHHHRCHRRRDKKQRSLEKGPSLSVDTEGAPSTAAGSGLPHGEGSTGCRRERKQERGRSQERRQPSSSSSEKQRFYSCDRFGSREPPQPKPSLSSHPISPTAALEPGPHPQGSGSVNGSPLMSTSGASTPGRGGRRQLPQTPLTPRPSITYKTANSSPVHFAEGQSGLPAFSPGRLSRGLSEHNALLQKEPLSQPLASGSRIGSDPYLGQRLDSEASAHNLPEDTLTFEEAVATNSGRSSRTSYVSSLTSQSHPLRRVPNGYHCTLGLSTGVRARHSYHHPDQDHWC

For the compound `CCCCNC1CCN(CCCC(c2ccccc2)c2ccccc2)CC1.O=C(O)C(=O)O`, the Latency amounted to 22.4 s in [1], 15.8 s in [3] and 22.6 s in assay [4]. Also, the Efficacy in assay [2] is recorded as 64%. For the same compound, the Activity amounted to 50.3 g in assay [5]; 52.6 g in [6]; 46.5 g in assay [7]; 57.5 g in [8]; 61.2 g in assay [9]; 63 g in [10].
Turning to `COc1ccc(CCNC2CCN(CCCC(c3ccccc3)c3ccccc3)CC2)cc1OC.O=C(O)C(=O)O`, the Efficacy in [2] stood at 0%. The Latency in assay [11] is listed as 17.7 s; in assay [12], 16.4 s; in assay [13], 16.8 s.
Consider `Cl.NC1CCN(C(=O)CCC(c2ccc(F)cc2)c2ccc(F)cc2)CC1`, for which the Efficacy came out at 0% in [14] and 147% in [15]. Further, the Activity in assay [1] is listed as 16.1 s; in assay [16], 23.9 s; in assay [17] it was 24.6 s; in assay [3] it was 16.4 s; in [18], 20.5 s; in assay [19] it was 14.3 s. Further, the Activity in [20] is on record as 13.9 s; in [21], 34.1 s; in [4], 15.7 s; in assay [22] it was 31.7 s; in assay [23], 29.5 s; in assay [24] it was 55.1 g. For the same compound, the Activity stood at 54.8 g in assay [25]; 59.3 g in assay [26]; 62.3 g in assay [27]; 55.6 g in assay [28]; 54.7 g in [29]. In assay [30], the IC50 (in general, the concentration needed to halve the response being measured) was 2400 nM.
For `CNC(CC(C)C)C(=O)NC1CCN(C(=O)CCC(c2ccc(F)cc2)c2ccc(F)cc2)CC1.Cl` (stereo not drawn), the Latency in assay [31] was 21.5 s; in assay [32], 20.7 s; in [33] it was 15.5 s. Further, the Efficacy in [2] is on record as 56%. The Activity in assay [34] is given as 28.1 g; in assay [35] it was 33.4 g; in assay [36], 30.1 g; in assay [37] it was 55.7 g; in assay [38], 61.3 g; in assay [39], 66.4 g. Also, in [40], the IC50 was determined as 3000 nM.
For the compound `CN1CC[C@]23c4c5ccc(O)c4O[C@H]2[C@@H](O)C=C[C@H]3[C@H]1C5` [MORPHINE], the Latency in assay [41] turned out to be 28.6 s; in [42], 27.7 s; in [43], 22.4 s.
